Assay results: ChEMBL document CHEMBL3286336, “Design, synthesis and biological evaluation of hybrid bioisoster derivatives of N-acylhydrazone and furoxan groups with potential and selective anti-Trypanosoma cruzi activity” (Eur J Med Chem, 2014)

Assays:
[1] = Induction of NO release assessed as nitrite level; assay type: physicochemical
Summary of the method: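 Indirect measurement on a Sievers NOA 280 nitric oxide analyser; compounds dissolved in DMSO (1 mg in 200 µL) and analysed in oxygenated medium. Nitrite anion, the NO degradation byproduct, quantified; result given as IC50.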

Trypanosoma cruzi = assay: Trypanocidal activity against Trypanosoma cruzi Tulahuen C2C4 amastigotes infected in rat L6 cells after 4 days; assay type: functional, organism-based; conditions: Tulahuen C2C4, L6, 96 h
HepG2 = assay: Cytotoxicity against human HepG2 cells after 24 hrs by XTT assay; assay type: cell-based; conditions: HepG2, 24 h
Summary of the method: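 Cells kept in DMEM with 10% FCS, penicillin/streptomycin and bicarbonate at 37 °C, 5% CO2; plated at 5 × 10⁴ cells/well 24 h before treatment. Exposed 24 h to […] in DMSO (final 0.44% v/v). After two PBS washes, XTT reagent added for 1 h at 37 °C; OD 450 nm minus 690 nm, normalized to medium-only controls.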

[2] = Permeability across apical to basolateral side in human Caco2 cells; assay type: ADME, cell-based; conditions: Caco-2, read-out: permeability
Summary of the method: (§1)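 Caco-2 grown 21 days on Transwell filters (seeded 5 × 10⁴ cells/cm²); monolayer integrity checked by TEER and fluorescein, metoprolol, amoxicillin markers. […] compound in HBSS pH 7.4 dosed A→B and B→A, basolateral pH 7.4, 37 °C, orbital shaking 25 rpm. Quantified by HPLC-UV 254 nm (C18, 35 °C, phosphate pH 3.5/acetonitrile 50:50). Papp = (VR·ΔQ/Δt)/(A·C0), using only receiver concentrations under 10% of donor.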

[3] = Permeability across basolateral to apical side in human Caco2 cells; assay type: ADME, cell-based; conditions: Caco-2, read-out: permeability; summary of the method: as §1
[4] = Efflux ratio of permeability from basolateral to apical side over apical to basolateral side in human Caco2 cells; assay type: ADME, cell-based; conditions: Caco-2
[5] = Selectivity index, ratio of IC50 for human HepG2 cells to IC50 for Trypanosoma cruzi Tulahuen C2C4; assay type: toxicity, cell-based; conditions: read-out: Ratio IC50
Summary of the method: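 SI computed as XTT cytotoxicity IC50 divided by amastigote IC50.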

Cruzipain = Cruzipain (Trypanosoma cruzi, UniProt P25779); assay: Inhibition of Trypanosoma cruzi cruzain expressed in Escherichia coli M15/DH5alpha using Z-Phe-Arg-AMC as substrate by spectrofluorometry
Cruzipain, sequence (P25779 whole entry, the tested form may be a part): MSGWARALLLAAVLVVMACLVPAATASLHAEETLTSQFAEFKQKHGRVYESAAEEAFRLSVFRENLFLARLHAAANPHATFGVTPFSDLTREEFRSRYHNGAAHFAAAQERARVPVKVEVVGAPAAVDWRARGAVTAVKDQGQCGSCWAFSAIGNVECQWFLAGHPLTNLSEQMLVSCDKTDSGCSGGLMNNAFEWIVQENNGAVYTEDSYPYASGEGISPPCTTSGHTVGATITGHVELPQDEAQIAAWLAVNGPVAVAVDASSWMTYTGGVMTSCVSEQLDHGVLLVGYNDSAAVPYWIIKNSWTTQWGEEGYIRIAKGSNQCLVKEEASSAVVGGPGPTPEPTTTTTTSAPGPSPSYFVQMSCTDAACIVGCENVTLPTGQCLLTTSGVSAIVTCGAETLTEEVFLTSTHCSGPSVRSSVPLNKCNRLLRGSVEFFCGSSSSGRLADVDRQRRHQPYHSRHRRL
Summary of the method: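 C-terminally truncated cruzain (0.64 nM) in 50 mM sodium phosphate, 100 mM NaCl, 5 mM EDTA, 5 mM DTT, pH 6.5, preincubated 5 min at room temperature with inhibitor before adding Z-Phe-Arg-AMC. AMC release followed by fluorescence (ex 355, em 460 nm). IC50 by nonlinear regression of activity relative to no-inhibitor control.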

IC50 [1] [µM] | Papp A→B [2] [×10⁻⁶ cm/s] | Papp B→A [3] [×10⁻⁶ cm/s] | efflux ratio [4] | IC50 (Cruzipain) [µM] | SMILES | IC50 (Trypanosoma cruzi) [µM] | IC50 (HepG2) [µM] | selectivity ratio [5]
56 | – | – | – | – | Cc1c(/C=N/NC(=O)c2ccc(Cl)cc2)no[n+]1[O-] | 14.3 | – | –
867 | – | – | – | – | O=C(N/N=C/c1c(-c2ccccc2)no[n+]1[O-])c1ccco1 | 8.12 | – | –
4230 | – | – | – | – | O=C(N/N=C/c1c(-c2ccccc2)no[n+]1[O-])c1ccc(Cl)cc1 | > 100 | – | –
601 | – | – | – | – | O=C(N/N=C/c1c(-c2ccccc2)no[n+]1[O-])c1ccc(Br)cc1 | > 100 | – | –
912 | – | – | – | – | O=C(N/N=C/c1c(-c2ccccc2)no[n+]1[O-])c1cccc([N+](=O)[O-])c1 | 15.3 | – | –
132 | – | – | – | – | O=C(N/N=C/c1c(-c2ccccc2)no[n+]1[O-])c1ccccc1 | > 100 | – | –
110 | 0.82 | 0.52 | 0.63 | 15.1 | O=C(N/N=C/c1c(-c2ccccc2)no[n+]1[O-])c1ccc([N+](=O)[O-])cc1 | 2.9 | 45.5 | 15.7
33.4 | – | – | – | – | O=C(Cc1ccccc1)N/N=C/c1c(-c2ccccc2)no[n+]1[O-] | 9.1 | – | –

The remaining lines, values behind:

SMILES | IC50 [1] [µM] | Papp A→B [2] [×10⁻⁶ cm/s] | Papp B→A [3] [×10⁻⁶ cm/s] | efflux ratio [4] | IC50 (Cruzipain) [µM] | IC50 (Trypanosoma cruzi) [µM] | IC50 (HepG2) [µM] | selectivity ratio [5]
Cc1c(/C=N/NC(=O)c2cccc([N+](=O)[O-])c2)no[n+]1[O-] | 52 | – | – | – | – | 9.94 | – | –
Cc1c(/C=N/NC(=O)c2ccco2)no[n+]1[O-] | 1220 | – | – | – | – | 6.7 | – | –
Cc1c(/C=N/NC(=O)c2ccccc2)no[n+]1[O-] | 210 | – | – | – | – | > 100 | – | –
Cc1c(/C=N/NC(=O)Cc2ccccc2)no[n+]1[O-] | 898 | – | – | – | – | > 100 | – | –
Cc1c(/C=N/NC(=O)c2ccc(Br)cc2)no[n+]1[O-] | 102 | – | – | – | – | 27.4 | – | –
Cc1c(/C=N/NC(=O)c2ccc([N+](=O)[O-])cc2)no[n+]1[O-] | 242 | 43.2 | 37.6 | 0.87 | 11.2 | 2.88 | 80.9 | 28.1
Cc1c(/C=N/NC(=O)c2ccccc2Nc2ccccc2)no[n+]1[O-] | 124 | – | – | – | – | 5.69 | – | –
O=C(Cn1ccnc1[N+](=O)[O-])NCc1ccccc1 [BENZNIDAZOLE] | – | – | – | – | – | 1.5 | 28.1 | 18.7
